From ChEMBL document CHEMBL4043129, “Design, synthesis and bioactivities of Celecoxib analogues or derivatives” (Bioorg Med Chem, 2017)
Activity calls are given as the source filed them. The calls are words filed in the database; no cut-off is given here.

What was measured:
[1] = Lipid/water partition coefficient, log P of the compound; format: physicochemical
[2] = molecular target: T1, Prostaglandin G/H synthase 1 (Rattus norvegicus, UniProt Q63921); assay: Inhibition of COX-1 in rat peritoneal macrophages assessed as reduction in [125I]-6-Keto-PGF1alpha production using arachidonic acid as substrate pretreated for 30 mins followed by substrate addition measured after 30 mins
T1 sequence (Q63921 whole entry): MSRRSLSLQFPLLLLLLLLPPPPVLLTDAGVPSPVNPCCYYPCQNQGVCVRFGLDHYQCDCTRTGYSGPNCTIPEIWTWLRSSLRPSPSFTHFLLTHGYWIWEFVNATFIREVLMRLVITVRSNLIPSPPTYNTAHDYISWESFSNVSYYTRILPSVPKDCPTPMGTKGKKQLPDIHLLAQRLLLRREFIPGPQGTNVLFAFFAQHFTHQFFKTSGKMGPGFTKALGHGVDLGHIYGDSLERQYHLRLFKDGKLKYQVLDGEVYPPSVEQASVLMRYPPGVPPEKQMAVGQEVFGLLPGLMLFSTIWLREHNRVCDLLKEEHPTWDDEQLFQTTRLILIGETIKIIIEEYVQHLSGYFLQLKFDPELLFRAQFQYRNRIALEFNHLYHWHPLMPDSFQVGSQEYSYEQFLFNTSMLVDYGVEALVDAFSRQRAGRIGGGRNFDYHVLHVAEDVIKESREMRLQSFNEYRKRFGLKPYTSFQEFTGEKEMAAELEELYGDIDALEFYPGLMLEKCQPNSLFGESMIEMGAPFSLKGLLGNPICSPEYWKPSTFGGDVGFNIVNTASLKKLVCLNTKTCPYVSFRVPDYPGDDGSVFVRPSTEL
Outline: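 Rat peritoneal macrophages were elicited with 5 mL 0.5% gelatin i.p. and harvested after 5 h. Cells were washed, seeded at 1.0 × 10^6/mL and adhered 24 h at 37 °C, 5% CO2, then kept 24 h in 0.5% FCS RPMI-1640. Compounds at several concentrations were added for 30 min, then arachidonic acid for 30 min. 125I-6-keto-PGF1α was read by kit, and IC50 was taken as the concentration halving radioactivity.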

[3] = molecular target: T2, Prostaglandin G/H synthase 2 (Rattus norvegicus, UniProt P35355); assay: Inhibition of COX-2 in rat peritoneal macrophages assessed as reduction in PGE2 production using radiolabelled-arachidonic acid as substrate pretreated for 30 mins followed by substrate addition measured after 30 mins
T2 sequence (P35355 whole entry): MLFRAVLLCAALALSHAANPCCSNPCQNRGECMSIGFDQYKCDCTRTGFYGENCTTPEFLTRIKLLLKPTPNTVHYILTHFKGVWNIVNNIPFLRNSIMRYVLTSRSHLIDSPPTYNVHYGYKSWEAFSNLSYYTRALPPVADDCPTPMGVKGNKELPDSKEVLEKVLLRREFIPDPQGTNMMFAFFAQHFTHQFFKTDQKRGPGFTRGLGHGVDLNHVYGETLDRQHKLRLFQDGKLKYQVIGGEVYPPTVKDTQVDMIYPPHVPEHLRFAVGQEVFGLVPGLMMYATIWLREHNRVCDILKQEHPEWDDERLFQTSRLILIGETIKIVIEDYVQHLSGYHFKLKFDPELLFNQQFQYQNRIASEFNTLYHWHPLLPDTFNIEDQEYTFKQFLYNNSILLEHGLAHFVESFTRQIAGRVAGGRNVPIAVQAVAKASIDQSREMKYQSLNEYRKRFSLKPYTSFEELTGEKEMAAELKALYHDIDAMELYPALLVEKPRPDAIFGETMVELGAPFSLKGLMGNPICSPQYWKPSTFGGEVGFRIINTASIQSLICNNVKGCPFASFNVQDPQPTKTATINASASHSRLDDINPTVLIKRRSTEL

[4] = Selectivity index, ratio of IC50 for COX1 in rat peritoneal macrophages to IC50 for COX2 in rat peritoneal macrophages
Outline: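 Both IC50s come from gelatin-elicited rat peritoneal macrophages given 0.5% FCS RPMI-1640 for 24 h, then compound for 30 min and arachidonic acid for 30 min. COX-1 was read as 125I-6-keto-PGF1α. For COX-2, cells first had 10% FCS for 1 h, a PBS rinse and […] LPS for 8 h, and supernatant PGE2 was read. Each IC50 is the concentration halving radioactivity.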

[5] = Dissociation constant, pKa of the compound; format: physicochemical
Rattus norvegicus [6] = assay: In-vivo inhibition of COX2 in rat at 20 mg/kg measured after 20 mins; format: functional
Rattus norvegicus [7] = assay: In-vivo inhibition of COX2 in rat at 20 mg/kg measured after 40 mins; format: functional
Rattus norvegicus [8] = assay: In-vivo inhibition of COX2 in rat at 20 mg/kg measured after 60 mins; format: functional; details: 1 h
Rattus norvegicus [9] = assay: In-vivo inhibition of COX2 in rat at 20 mg/kg measured after 90 mins; format: functional; details: 1.5 h
Rattus norvegicus [10] = assay: In-vivo inhibition of COX2 in rat at 20 mg/kg measured after 120 mins; format: functional; details: 2 h
Rattus norvegicus [11] = assay: Anti-inflammatory activity in rat assessed as reduction in PGE2 release at 20 mg/kg measured after 2 hrs; format: functional, organism-based

Row | logP [1] | IC50 [2] | IC50 [3] | pKa [5] | SMILES | Ratio IC50 [4] | inhibition in vivo at 20 mg/kg (Rattus norvegicus [6]) | inhibition in vivo at 20 mg/kg (Rattus norvegicus [7]) | inhibition in vivo at 20 mg/kg (Rattus norvegicus [8]) | inhibition in vivo at 20 mg/kg (Rattus norvegicus [9]) | inhibition in vivo at 20 mg/kg (Rattus norvegicus [10]) | Activity (Rattus norvegicus [11])
1 | 3.5 | 98.2 µM | 12.7 µM | 8 | CN1C=CC(C2SC(C(Cl)(Cl)Cl)=CN2c2ccc(S(N)(=O)=O)cc2)C=C1 (stereo not given) | 7.7 | – | – | – | – | – | –
2 | 1.68 | 55.6 µM | 1.27 µM | 7.18 | CN1C=CN(C2OC(C(F)(F)F)=CN2c2ccc(S(N)(=O)=O)cc2)C=C1 (stereo not given) | 43.8 | – | – | – | – | – | –
3 | – | – | – | – | Cc1ccc(-c2cc(C(F)(F)F)nn2-c2ccc(S(N)(=O)=O)cc2)cc1 [CELECOXIB] | – | 45.3% | 68.4% | 89.1% | 100% | 100% | –
4 | 1.04 | 98.5 µM | 20.1 µM | 7.01 | CC1=CN(c2ccc(S(N)(=O)=O)cc2)C(N2C=CN(C)C=C2)O1 (stereo not given) | 4.9 | – | – | – | – | – | –
5 | 2.78 | 83.1 µM | 13.7 µM | 7.63 | CN1C=CC(C2OC(C(Cl)(Cl)Cl)=CN2c2ccc(S(N)(=O)=O)cc2)C=C1 (stereo not given) | 6.1 | – | – | – | – | – | –
6 | – | – | – | – | CC1=CN(c2ccc(S(N)(=O)=O)cc2)C(C2C=CN(C)C=C2)N1 (stereo not given) | – | – | – | – | – | – | Active
7 | 1.75 | 76.9 µM | 16.4 µM | 7.2 | CC1=CN(c2ccc(S(N)(=O)=O)cc2)C(N2C=CN(C)C=C2)S1 (stereo not given) | 4.8 | – | – | – | – | – | –
8 | 3.13 | 88.6 µM | 11.6 µM | 7.76 | CN1C=CN(C2SC(C(Cl)(Cl)Cl)=CN2c2ccc(S(N)(=O)=O)cc2)C=C1 (stereo not given) | 7.7 | – | – | – | – | – | –
9 | 1.4 | 95.2 µM | 17.4 µM | 7.09 | CC1=CN(c2ccc(S(N)(=O)=O)cc2)C(C2C=CN(C)C=C2)O1 (stereo not given) | 5.5 | – | – | – | – | – | –
10 | 2.38 | 52.4 µM | 0.0793 µM | 7.5 | CN1C=CN(C2SC(C(F)(F)F)=CN2c2ccc(S(N)(=O)=O)cc2)C=C1 (stereo not given) | 660.3 | 42.5% | 63.1% | 86.1% | 97.3% | 98% | Active
11 | – | – | – | – | CN1C=CN(C2NC(C(F)(F)F)=CN2c2ccc(S(N)(=O)=O)cc2)C=C1 (stereo not given) | – | – | – | – | – | – | Active
12 | 2.41 | 53.4 µM | 0.099 µM | 7.55 | CN1C=CN(C2OC(C(Cl)(Cl)Cl)=CN2c2ccc(S(N)(=O)=O)cc2)C=C1 (stereo not given) | 539.3 | 40.6% | 60.9% | 85.9% | 95.4% | 97.9% | Active
13 | 2.12 | 56.9 µM | 1.53 µM | 7.39 | CC1=CN(c2ccc(S(N)(=O)=O)cc2)C(C2C=CN(C)C=C2)S1 (stereo not given) | 37.1 | – | – | – | – | – | –
14 | 2.77 | 80.5 µM | 8.08 µM | 7.62 | CN1C=CC(C2SC(C(F)(F)F)=CN2c2ccc(S(N)(=O)=O)cc2)C=C1 (stereo not given) | 10 | – | – | – | – | – | –
15 | 2.05 | 50.2 µM | 0.053 µM | 7.33 | CN1C=CC(C2OC(C(F)(F)F)=CN2c2ccc(S(N)(=O)=O)cc2)C=C1 (stereo not given) | 947.5 | 44.6% | 64.9% | 87.5% | 99.6% | 100% | Active
